PfM18AAP inh: PfM18AAP enzyme inhibition; inhibition, % at 7.35 µM; 290,000 compounds, 1.2% hits; recombinant PfM18AAP, H-Glu-NHMec fluorogenic cleavage;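 active = inhibition above the campaign mean inhibition over all tested compounds plus 3 SD, cut at about 28% in these data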;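 note: 0% = plate median of test compound wells and 100% = 2 mM ZnCl2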
m5-HT2A agonist: activates the mouse 5-HT2A serotonin receptor; CHO-K1 mHTR2A beta-arrestin complementation, luminescence; percent of 30 µM serotonin response; activation, % at 7.6 µM; 360,000 compounds, 0.66% hits; AID 624169;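 active = activation above a run cutoff, the mean activation of all tested compounds plus 3 SD, cut at about 14% in these data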;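 note: 0% = plate median of compound wells and 100% = 30 µM serotonin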
Target sequence (P35363 whole entry, looked up): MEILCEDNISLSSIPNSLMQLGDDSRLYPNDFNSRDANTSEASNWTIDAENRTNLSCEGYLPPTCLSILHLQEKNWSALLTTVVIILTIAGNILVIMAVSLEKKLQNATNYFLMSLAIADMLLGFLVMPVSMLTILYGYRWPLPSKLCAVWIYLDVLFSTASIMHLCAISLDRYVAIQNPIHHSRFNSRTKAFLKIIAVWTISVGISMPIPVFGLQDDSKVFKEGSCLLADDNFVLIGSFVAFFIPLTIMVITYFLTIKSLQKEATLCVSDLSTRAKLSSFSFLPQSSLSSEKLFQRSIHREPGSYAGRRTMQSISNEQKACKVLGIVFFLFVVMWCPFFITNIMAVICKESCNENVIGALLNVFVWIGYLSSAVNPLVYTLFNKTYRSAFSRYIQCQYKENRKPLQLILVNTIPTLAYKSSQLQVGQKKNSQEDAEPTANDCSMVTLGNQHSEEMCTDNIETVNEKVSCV
Hep lipid drop: hepatic lipid droplet formation modulation; inhibition, % at 6.5 µM; AML12 mouse hepatocytes, oleate lipid droplets, BODIPY imaging; AID 1656; 240,000 compounds, 0.4% hits;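 active = lipid droplet intensity inhibited by at least 50%, with more than 500 cells counted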
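System: AML12 hepatocytes (mouse). Probe or stimulus: oleic acid at 100 µM to induce lipid droplet formation. Times: overnight treatment with compound plus oleate. Detection: Image-based BODIPY and DAPI two-channel analysis. Evaluation: percent inhibition of filter-corrected integrated lipid droplet intensity per well.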
Arrestin-AP2 inh: blocks beta-arrestin peptide binding to AP2 adaptin; FITC-arrestin peptide / GST-AP2 beads, flow cytometry; AP2 beta2 appendage carries R879A mutation; inhibition, % at 10 µM; 340,000 compounds, 0.31% hits; AID 504490;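 active = inhibition above a set limit, near 3 SD of compounds lacking own fluorescence, cut at about 54% in these data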;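 note: plate controls were DMSO wells for no effect and 5 µM unlabelled arrestin peptide for full effect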
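Material – AP2 appendage R879A on GSH beads · Buffer or medium – PBS with 0.05% Tween 20 and 0.1% BSA · Probe or stimulus – fluorescein-tagged arrestin peptide at 50 nM final · Incubation – compound with beads 12 min RT, then probe 1 h RT · Detection – high-throughput flow cytometry of beads, ex 488, em 535 nm · Evaluation – percent response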
CendR NRP1 mod: modulators of CendR peptide binding to human neuropilin-1 | O14786 | FAM-RPARPAR peptide binding to NRP-1, fluorescence polarization | inhibition, % at 25 µM | 360,000 compounds, 0.85% hits | AID 602438;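 active = inhibition or corrected inhibition above about 18%, plus a signal ratio from 0.5 to 1.5, limit read from the data, passing the limit was not always enough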
sPLA2-III inh: Inhibits HGIII-sPLA2 liposome hydrolysis, primary screen; inhibition, % at 12.2 µM; 370,000 compounds, 0.56% hits; Q9NZ20; QFRET BODIPY PC-A2 liposome hydrolysis, fluorescence;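 active = inhibition above mean plus 3 SD of compounds lying within the high and low control bounds, cut at about 19% in these data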;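 note: 0% = median of test compound wells and 100% = no enzyme DMSO wells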
MOR ag counter: OPRM1 agonism in mouse HTR2A counterscreen; shares compounds with m5-HT2A agonist; U2OS OPRM1 beta-arrestin PathHunter, luminescence; DMSO 0%, DAMGO 9.3 µM 100%; activation, % at 9.3 µM; 2,300 compounds, 5.3% hits;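 active = mean activation above the mean of DMSO-only wells plus 3 SD, cut at about 0.5% in these data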
HTR2A ag conf: confirmation of mouse HTR2A serotonin receptor agonists | shares compounds with m5-HT2A agonist | CHO-K1 PathHunter beta-arrestin recruitment, luminescence; DMSO 0%, 30 µM serotonin 100% | activation, % at 7.6 µM | 2,300 compounds, 19% hits | AID 624381;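 active = mean activation across triplicates above the hit threshold derived in the original primary screen, cut at about 15% in these data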
An asterisk follows results filed as active; ? = inconclusive; / = not tested or not shown. Hits are enriched below; roughly 3.3% of the tested compounds scored in any of these assays.

SMILES | PfM18AAP inh | m5-HT2A agonist | Hep lipid drop | Arrestin-AP2 inh | CendR NRP1 mod | sPLA2-III inh | MOR ag counter | HTR2A ag conf
CCCCn1nnnc1C(c1cc2ccccc2o1)N1CCN(C(=O)OCC)CC1 (configuration not stated) | / | 17* | / | / | 11 | -9 | -1 | -5
C[C@@H]1CN([C@H](C)CO)C(=O)c2cc(NC(=O)Nc3ccccc3)ccc2O[C@@H](C)CCCCO[C@H]1CN(C)S(C)(=O)=O | / | / | / | / | / | -11 | / | /
COCC(=O)Nc1cc([N+](=O)[O-])ccc1OC | 1 | 44* | 18 | 13 | -8 | 17 | -1 | -5
O=c1c2ccccc2c2ccccc2c(=O)n1Nc1ccccc1 | / | 20* | / | / | -15 | -7 | 0 | -2
Cc1oc(-c2cccc(Cl)c2)nc1CS(=O)(=O)CC(=O)NCCCN1CCOCC1 | -2 | 25* | 13 | -3 | 5 | -8 | 0 | -4
CC(C)Oc1ccc(/C=N/NC(N)=S)cc1 | 8 | -3 | -6 | -3 | -36 | 18 | / | /
Cc1nn(C)c(C(=O)Nc2ccn(C34CC5CC(CC(C5)C3)C4)n2)c1[N+](=O)[O-] | -18 | 15* | -11 | -6 | -2 | 1 | 0 | 12
COc1ccc(S(=O)(=O)N2CCC(C(=O)Nc3ccc(S(=O)(=O)N4CCCC4)cc3)CC2)cc1OC | / | 16* | / | 0 | -3 | -28 | 0 | -3
O=C(CN1C(=O)C2(OCCCO2)c2ccccc21)NCc1ccc2ccccc2c1 | / | / | / | / | / | -15 | / | /
COC(=O)[C@]1(C#N)CC(=O)N(C(C)C)[C@@H]1c1ccccc1 | / | / | / | / | / | 4 | / | /
Cc1cc(C=O)sc1[B-](F)(F)F | / | 15* | / | 12 | -13 | -3 | 0 | 10
Clc1ccc(OCCCCCN2CCCC2)c(Br)c1 | 3 | -6 | 5 | -12 | 4 | -8 | / | /
CCCCN1CC(COCc2ccccc2)Oc2cccc(NCc3cc(OC)c(OC)c(OC)c3)c2S1(=O)=O (configuration not stated) | / | / | / | / | / | -11 | / | /
O=C(OCc1ccccc1)N1CCC2CC1c1cc(NCCc3ccccc3)ccc12 (configuration not stated) | / | -7 | / | 16 | -4 | -3 | / | /
COCCCNC(=S)NNC(=O)c1ccccn1 | 16 | 3 | 1 | -1 | 2 | 5 | / | /
C[C@@H]1CN([C@H](C)CO)C(=O)c2cc(Br)cnc2O[C@H]1CN(C)Cc1ccccc1 | / | 1 | / | / | 8 | 2 | / | /
NC(=O)c1nsc(C(=O)N(c2ccccc2F)C(C(=O)NCc2ccc(F)cc2)c2ccc(O)cc2)c1N (configuration not stated) | -3 | 23* | -52 | 3 | -5 | -31 | 0 | 2
Cc1ccc(-c2ccc(/C=C3\SC(N4CCOCC4)=NC3=O)o2)cc1 | 1 | 15* | ? | -2 | -40 | 1 | 0 | 39*
COC(C(=O)NNS(=O)(=O)c1ccccc1[N+](=O)[O-])c1ccccc1 (configuration not stated) | 5 | 18* | 2 | 24 | -1 | 9 | 0 | -1
Cc1ccc(NC(=O)CN2CCOCC2)cc1 | 9 | 14* | / | 6 | -9 | -1 | 0 | 0
Cc1cccc(CCNC(=O)C2CCCN(S(=O)(=O)c3cnc[nH]3)C2)c1 (configuration not stated) | -1 | 15* | 32 | 34 | 10 | -7 | -1 | -5
CC(C)(C)NC(=O)COc1ccc(CNCc2ccccn2)cc1 | -17 | 15* | -1 | 29 | 3 | 3 | -1 | -3
CC(/C=C/C1(O)C(C)CC(O)CC1(C)C)OC1OC(CO)C(O)C(O)C1O (configuration not stated) | / | 39* | 8 | 12 | -6 | 11 | -1 | -1
O=C(Nc1ccc(Cl)cc1)Nc1ccccn1 | 1 | -3 | 8 | -7 | -10 | 3 | / | /
COc1cccc(NS(=O)(=O)c2c(C(=O)N3CCCCCC3)c(C)n(C)c2C)c1 | -2 | 4 | -22 | 0 | 6 | -6 | / | /
SMILES | PfM18AAP inh | m5-HT2A agonist | Hep lipid drop | Arrestin-AP2 inh | CendR NRP1 mod | sPLA2-III inh | MOR ag counter | HTR2A ag conf
Cc1ccncc1CNC(=O)c1ccccc1 | / | 16* | / | 1 | 2 | 3 | 0 | 0
COC(=O)[C@]1(C#N)CC(=O)N(Cc2ccc(Cl)cc2)[C@@H]1c1ccc(OC)cc1 | / | / | / | / | / | -7 | / | /
Cc1cc(N(CN2CCCC2=O)C(=O)c2ccccc2)no1 | -7 | 19* | / | 12 | -5 | 3 | 0 | -4
CCOc1ccc(N2CC(C(=O)NCCc3c[nH]c4ccc(OC)cc34)CC2=O)cc1 (configuration not stated) | 1 | 18* | 2 | 36 | -9 | -19 | 0 | 3
O=C(CN1C(=O)/C(=C/c2ccc(Cl)cc2)SC1=S)NC1C=CS(=O)(=O)C1 (configuration not stated) | 15 | 15* | 2 | 7 | 9 | 4 | 0 | -1
CC(=O)c1ccc(OCCNS(=O)(=O)c2ccc(-n3cnnn3)c(C)c2)cc1 | 2 | 5 | -9 | 7 | -11 | -4 | / | /
CCc1ccccc1NC(=O)c1ccccc1N1C(=O)C2C3C=CC(C3)C2C1=O (configuration not stated) | -2 | 16* | -7 | -17 | 22* | 2 | 0 | 1
Cc1ccc(Oc2c(C=O)c3ccccc3n2C)cc1 | 2 | -1 | / | 3 | 12 | 4 | / | /
Cc1cc(CSc2nc(C)cc(=O)[nH]2)c2ncccc2c1 | 2 | 16* | -6 | 30 | -5 | -9 | -1 | 3
C[C@H]1CN([C@@H](C)CO)C(=O)CCCn2cc(nn2)CO[C@@H]1CN(C)S(=O)(=O)c1cn(C)cn1 | / | / | / | / | / | -1 | / | /
COCCNCC(=O)N1CCCCCC1 | 3 | 17* | -3 | 9 | 11 | 1 | -1 | -2
COc1ccc(C2=NN(C(=O)CCC(=O)O)C(c3ccc([N+](=O)[O-])cc3)C2)cc1 (configuration not stated) | 2 | 19* | 6 | 39 | 14 | -3 | -1 | -4
O=C1CC(N2CCCC2)=NC(=O)N1c1ccc(Br)cc1 | / | / | / | / | / | -2 | / | /
O=C(c1ccccc1Oc1ccccc1)N1CCC(Oc2cccnc2)CC1 | / | / | / | / | / | 5 | / | /
COc1ccc(NC(=O)C2CC3C=CC2C3)c([N+](=O)[O-])c1 (configuration not stated) | / | 15* | / | 1 | 12 | 16 | 0 | 1
CC(C)(C)c1nnc(NC(=O)Cc2ccccc2[N+](=O)[O-])s1 | 4 | 1 | 3 | 5 | 12 | 9 | / | /

Assay outcomes: PubChem BioAssay, several laboratories
